Laboratory results taken from ChEMBL document CHEMBL2331224 (J Med Chem, 2013).
Active and inactive are the calls of the source. No cut-off for these calls is given here.

Tests used:
Mus musculus [1] = test: Antidiabetic activity in KKAy mouse at 10 mg/kg/day, po for 14 days measured on day 15 by oral glucose tolerance test relative to control; type: functional, organism-based
Outline: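 On day 15, KK-A^y mice dosed orally at 10 mg/kg/day for 14 days were fasted 17 h and given oral glucose at 1 g/kg. Blood glucose was read by glucose oxidase at 0, 15, 30, 45, 60, 90 and 120 min. n = 4−5.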

[2] = molecular target: T1, Retinoic acid receptor RXR-alpha (Mus musculus) (UniProt P28700); test: Partial agonist activity at mouse RXRalpha expressed in COS1 cells by luciferase reporter gene assay relative to bexarotene; type: cell-based; conditions: COS-1
T1 sequence (whole entry): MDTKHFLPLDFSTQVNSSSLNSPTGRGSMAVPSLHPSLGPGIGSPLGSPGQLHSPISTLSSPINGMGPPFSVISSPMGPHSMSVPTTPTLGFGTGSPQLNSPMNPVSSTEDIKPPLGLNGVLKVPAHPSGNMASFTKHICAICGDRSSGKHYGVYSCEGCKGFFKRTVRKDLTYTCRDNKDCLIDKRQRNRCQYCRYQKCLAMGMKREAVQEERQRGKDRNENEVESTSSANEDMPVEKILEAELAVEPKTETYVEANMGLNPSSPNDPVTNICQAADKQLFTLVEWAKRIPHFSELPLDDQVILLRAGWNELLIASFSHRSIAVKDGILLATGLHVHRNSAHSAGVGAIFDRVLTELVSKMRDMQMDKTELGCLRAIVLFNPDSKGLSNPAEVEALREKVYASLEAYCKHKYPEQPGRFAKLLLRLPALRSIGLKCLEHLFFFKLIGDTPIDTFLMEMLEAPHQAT

[3] = molecular target: T2, Retinoic acid receptor RXR-alpha (Homo sapiens) (UniProt P19793); test: Partial agonist activity at RXRalpha (unknown origin) expressed in COS1 cells after 18 hrs by luciferase reporter gene assay relative to bexarotene; type: cell-based; conditions: COS-1
T2 sequence (whole entry): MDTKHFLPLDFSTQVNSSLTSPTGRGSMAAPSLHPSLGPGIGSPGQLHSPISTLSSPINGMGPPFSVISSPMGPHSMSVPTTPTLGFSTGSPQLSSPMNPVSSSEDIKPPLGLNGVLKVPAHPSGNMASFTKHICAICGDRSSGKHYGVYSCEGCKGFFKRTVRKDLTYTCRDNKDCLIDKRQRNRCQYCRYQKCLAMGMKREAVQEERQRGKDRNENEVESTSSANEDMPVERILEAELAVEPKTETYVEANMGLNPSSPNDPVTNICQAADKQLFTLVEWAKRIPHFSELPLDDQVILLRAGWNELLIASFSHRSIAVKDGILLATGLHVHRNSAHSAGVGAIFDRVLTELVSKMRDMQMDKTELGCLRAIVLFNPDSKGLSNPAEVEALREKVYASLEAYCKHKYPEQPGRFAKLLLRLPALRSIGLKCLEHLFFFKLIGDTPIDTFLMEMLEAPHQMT
Outline: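 COS-1 cells in DMEM with 10% FBS at 37 °C, 5% CO2, transfected with RXRα, an RXR-response-element luciferase reporter and a SEAP background vector. Cells were seeded at about 2.0 × 10⁴ per well with compound (DMSO below 1%) for 18 h. Luciferase was normalized to SEAP and expressed relative to 1 μM reference RXR full agonist as 100%. EC50 came from full dose-response curves. Triplicates, at least three experiments.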

Mus musculus [4] = test: Toxicity in ICR mouse assessed as development of hepatomegaly at 30 mg/kg/day, po for 7 days; type: organism-based; design: route oral; conditions: in vivo, 168 h
Outline: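 Male ICR mice, 6−7 weeks old, four per cage, grouped by body weight. Oral 30 mg/kg or vehicle (1% ethanol/0.5% CMC in water, 10 mL/kg) once daily for 7 days, body weight recorded daily. After overnight fasting, mice were weighed under ether, and liver was removed and weighed. Serum was analysed on a dry-chemistry analyser for TG, TCHO, ALP, CRE, BUN and other markers. n = 7−23, ANOVA.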

Mus musculus [5] = test: Toxicity against KKAy mouse assessed as plasma triglyceride level at 10 mg/kg/day, po for 14 days (reference value: 122.4 +/- 11.0 mg/dL); type: organism-based; design: route oral; conditions: in vivo, 336 h
Mus musculus [6] = test: Toxicity against KKAy mouse assessed as blood urea nitrogen level at 10 mg/kg/day, po for 14 days (reference value: 21.9 +/- 1.1 mg/dL); type: organism-based; design: route oral; conditions: in vivo, 336 h
[7] = molecular target: T3, Retinoic acid receptor gamma (Homo sapiens) (UniProt P13631); test: Transactivation of RARgamma (unknown origin) by luciferase reporter gene assay relative to All-trans retinoic acid
T3 sequence (whole entry): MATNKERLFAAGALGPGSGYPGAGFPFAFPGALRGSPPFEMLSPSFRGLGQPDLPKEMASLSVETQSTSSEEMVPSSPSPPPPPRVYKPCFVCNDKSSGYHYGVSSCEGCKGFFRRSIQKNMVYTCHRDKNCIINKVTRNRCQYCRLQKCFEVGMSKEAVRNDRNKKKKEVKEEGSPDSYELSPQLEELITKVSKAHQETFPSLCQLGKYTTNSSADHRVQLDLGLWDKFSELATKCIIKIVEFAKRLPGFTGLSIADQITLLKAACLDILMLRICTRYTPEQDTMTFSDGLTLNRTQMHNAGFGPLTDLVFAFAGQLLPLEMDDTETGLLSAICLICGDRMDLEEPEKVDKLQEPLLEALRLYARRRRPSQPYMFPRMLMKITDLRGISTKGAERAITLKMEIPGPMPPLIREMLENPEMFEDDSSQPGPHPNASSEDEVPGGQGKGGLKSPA

Mus musculus [8] = test: Toxicity against KKAy mouse assessed as plasma AST level at 10 mg/kg/day, po for 14 days (reference value: 49.6 +/- 2.3 IU); type: organism-based; design: route oral; conditions: in vivo, 336 h
[9] = molecular target: Retinoic acid receptor RXR-alpha/oxysterols receptor LXR-alpha (Homo sapiens) (UniProt P19793+Q13133); test: Transactivation of LXRalpha/RXRalpha (unknown origin) by luciferase reporter gene assay relative to carba-T0901317; type: protein-complex assay
Outline: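 Heterodimer reporter in COS-1 cells co-transfected with RXRα (0.5 μg), partner receptor (LXRα for line 2, PPARγ for line 3; 0.5 μg), partner response element-luciferase (4.0 μg), and SEAP. Compound (DMSO below 1%) with ~2.0 × 10⁴ cells/well, 18 h, 37 °C; luciferase normalized to SEAP; triplicate, three runs.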

Rattus norvegicus = test: Toxicity in Sprague-Dawley rat assessed as change in weight of organs at 30 mg/kg, po for 28 days; type: organism-based; design: dose 30 mg/kg, route oral; conditions: in vivo, 672 h
Outline: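 Male and female SD rats, four weeks old on arrival, two per cage. Oral 30 mg/kg/day or vehicle (1% ethanol/0.5% CMC in water, 5 mL/kg) for 28 days, body weight recorded daily. After overnight fasting and isoflurane anaesthesia, liver, brain, kidney, spleen and testis were weighed, and serum was collected (2000g, 10 min, 4 °C) for blood chemistry.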

- Activity [2]: Active
- Emax [3]: 67%
- Activity [7]: Active
- Activity [9]: Active
Compound: Cc1cc2c(cc1-n1c(C(F)(F)F)nc3cc(C(=O)O)ccc31)C(C)(C)CCC2(C)C
- Activity (Mus musculus [1]): inactive
- Activity (Mus musculus [4]): Toxic
- Activity (Mus musculus [5]): 185 mg/dL
- Activity (Mus musculus [6]): 22.5 mg/dL
- Activity (Mus musculus [8]): 42.3 IU
- Activity (Rattus norvegicus): Non-toxic
